Test results published in the array DNA melting data of Ke et al. (doi:10.1101/2024.01.08.574731).

How the values were obtained:
[1] = folding enthalpy; higher = less favourable; fluorescence melt of hairpins on a sequencing array, two-state fit; details: sodium 0.088 M
Outline: (§1)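 Cy3 fluorescence of library hairpins on a sequenced MiSeq flow cell, with annealed Cy3 and quencher oligos, was imaged in 50 mM Na-HEPES pH 8.0, 25 mM NaCl in 2.5 °C steps up to 60 °C. Signals were normalised to pre-quench Cy3 and to control variants. Melting temperature and folding enthalpy came from bootstrapped two-state fits, inverse-variance combined over four replicates. Fitted temperatures were raised by 9.35 °C to match UV melts.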

[2] = melting temperature; fluorescence melt of hairpins on a sequencing array, two-state fit, raised by 9.35 °C to match UV melts; details: sodium 0.088 M
Outline: as §1

Sequence | folding enthalpy [1] | Tm [2]
GATCTATGCCTAGATC ((((((....)))))) | -33.3 kcal/mol | 41 °C
GATCTATGTATAGATC ((((((....)))))) | -36.9 kcal/mol | 48.2 °C
GATCTATTGATAGATC ((((((....)))))) | -28.8 kcal/mol | 44.7 °C
GATCTCAAATGAGATC ((((((....)))))) | -37.8 kcal/mol | 50 °C
GATCTCAACGGAGATC ((((((....)))))) | -35 kcal/mol | 52.3 °C
GATCTCAAGGAGATC ((((((...)))))) | -37.4 kcal/mol | 54.2 °C
GATCTCAATGAGATC ((((((...)))))) | -35.9 kcal/mol | 50.6 °C
GATCTCAATGGAGATC ((((((....)))))) | -40.6 kcal/mol | 51.5 °C
GATCTCACACGAGATC ((((((....)))))) | -41.5 kcal/mol | 52.4 °C
GATCTCACCCGAGATC ((((((....)))))) | -39.5 kcal/mol | 53.1 °C
GATCTCACCTGAGATC ((((((....)))))) | -44.1 kcal/mol | 53.5 °C
GATCTCAGAAGAGATC ((((((....)))))) | -33.5 kcal/mol | 50.6 °C
GATCTCAGCAGAGATC ((((((....)))))) | -31.9 kcal/mol | 58.2 °C
GATCTCAGGAGAGATC ((((((....)))))) | -34.7 kcal/mol | 50.8 °C
GATCTCAGGCGAGATC ((((((....)))))) | -27.7 kcal/mol | 51.5 °C
GATCTCAGGGAGATC ((((((...)))))) | -29.5 kcal/mol | 54.5 °C
GATCTCAGGGGAGATC ((((((....)))))) | -34.4 kcal/mol | 52.5 °C
GATCTCATAGGAGATC ((((((....)))))) | -38.1 kcal/mol | 51.2 °C
GATCTCATCGAGATC ((((((...)))))) | -36.1 kcal/mol | 55.8 °C
GATCTCATCTGAGATC ((((((....)))))) | -39.9 kcal/mol | 53.6 °C
GATCTCATGCGAGATC ((((((....)))))) | -48.3 kcal/mol | 52.1 °C
GATCTCATTCGAGATC ((((((....)))))) | -39.4 kcal/mol | 53.5 °C
GATCTCATTTGAGATC ((((((....)))))) | -37.4 kcal/mol | 55.5 °C
GATCTCCAAGAGATC ((((((...)))))) | -30.2 kcal/mol | 49.8 °C

Sequence | folding enthalpy [1] | Tm [2]
GATCTCCAATGAGATC ((((((....)))))) | -34.2 kcal/mol | 51.3 °C
GATCTCCACGGAGATC ((((((....)))))) | -39.2 kcal/mol | 55.9 °C
GATCTCCATAGAGATC ((((((....)))))) | -33.4 kcal/mol | 56.8 °C
GATCTCCCGGGAGATC ((((((....)))))) | -52.9 kcal/mol | 58.3 °C
GATCTCCGCAGAGATC ((((((....)))))) | -34.6 kcal/mol | 57.8 °C
GATCTCCGGAGAGATC ((((((....)))))) | -39.4 kcal/mol | 52.7 °C
GATCTCCGTCGAGATC ((((((....)))))) | -41.3 kcal/mol | 51 °C
GATCTCCGTTGAGATC ((((((....)))))) | -35.6 kcal/mol | 52.6 °C
GATCTCCTCCGAGATC ((((((....)))))) | -42.5 kcal/mol | 51.4 °C
GATCTCCTTGGAGATC ((((((....)))))) | -47.6 kcal/mol | 60.5 °C
GATCTCGACTGAGATC ((((((....)))))) | -45.9 kcal/mol | 55.8 °C
GATCTCGATCGAGATC ((((((....)))))) | -48.5 kcal/mol | 56.9 °C
GATCTCGCATGAGATC ((((((....)))))) | -44.8 kcal/mol | 61.6 °C
GATCTCGCCTGAGATC ((((((....)))))) | -36.8 kcal/mol | 54 °C
GATCTCGCGGGAGATC ((((((....)))))) | -33.1 kcal/mol | 52.4 °C
GATCTCGCTCGAGATC ((((((....)))))) | -44.8 kcal/mol | 57.5 °C
GATCTCGGAAACGAGATC (((((((....))))))) | -45.5 kcal/mol | 64.3 °C
GATCTCGGAGAGATC ((((((...)))))) | -33.3 kcal/mol | 67.4 °C
GATCTCGGGAGAGATC ((((((....)))))) | -41.6 kcal/mol | 63.2 °C
GATCTCGGTCGAGATC ((((((....)))))) | -41.5 kcal/mol | 56.2 °C
GATCTCGGTGAGATC ((((((...)))))) | -12.9 kcal/mol | 55.9 °C
GATCTCGTAAGAGATC ((((((....)))))) | -35.3 kcal/mol | 68.4 °C
GATCTCGTATGAGATC ((((((....)))))) | -46.5 kcal/mol | 59.2 °C
GATCTCGTGAGAGATC ((((((....)))))) | -31 kcal/mol | 66.9 °C

Sequence | folding enthalpy [1] | Tm [2]
GATCTCGTTAGAGATC ((((((....)))))) | -39.9 kcal/mol | 65.1 °C
GATCTCGTTTGAGATC ((((((....)))))) | -32.9 kcal/mol | 55.6 °C
GATCTCTAAGGAGATC ((((((....)))))) | -34.9 kcal/mol | 53.8 °C
GATCTCTAATGAGATC ((((((....)))))) | -46.5 kcal/mol | 49.9 °C
GATCTCTATCGAGATC ((((((....)))))) | -39.4 kcal/mol | 51.1 °C
GATCTCTCATGAGATC ((((((....)))))) | -44.1 kcal/mol | 52.3 °C
GATCTCTCCCGAGATC ((((((....)))))) | -41.2 kcal/mol | 52.1 °C
GATCTCTCGGAGATC ((((((...)))))) | -37.1 kcal/mol | 55.6 °C
GATCTCTCTGAGATC ((((((...)))))) | -37.5 kcal/mol | 55.4 °C
GATCTCTGACGAGATC ((((((....)))))) | -30.5 kcal/mol | 50 °C
GATCTCTGAGAGATC ((((((...)))))) | -32.5 kcal/mol | 52.1 °C
GATCTCTGAGGAGATC ((((((....)))))) | -43.4 kcal/mol | 55.8 °C
GATCTCTGATGAGATC ((((((....)))))) | -33.3 kcal/mol | 51.3 °C
GATCTCTGTGAGATC ((((((...)))))) | -42.6 kcal/mol | 54.9 °C
GATCTCTGTTGAGATC ((((((....)))))) | -41 kcal/mol | 54.3 °C
GATCTCTTAGGAGATC ((((((....)))))) | -38.1 kcal/mol | 54.2 °C
GATCTCTTCGGAGATC ((((((....)))))) | -42.6 kcal/mol | 54.5 °C
GATCTCTTGAGAGATC ((((((....)))))) | -32.4 kcal/mol | 53.8 °C
GATCTCTTGCGAGATC ((((((....)))))) | -42.4 kcal/mol | 51.9 °C
GATCTGAAACAGATC ((((((...)))))) | -31.6 kcal/mol | 46.3 °C
GATCTGAAAGCAGATC ((((((....)))))) | -26.4 kcal/mol | 42.1 °C
GATCTGAACGCAGATC ((((((....)))))) | -26.1 kcal/mol | 46.3 °C
GATCTGAAGTCAGATC ((((((....)))))) | -39.1 kcal/mol | 47.7 °C
GATCTGAATCCAGATC ((((((....)))))) | -37.8 kcal/mol | 46 °C

Sequence | folding enthalpy [1] | Tm [2]
GATCTGACAGCAGATC ((((((....)))))) | -28.6 kcal/mol | 44.7 °C
GATCTGACCCAGATC ((((((...)))))) | -37.4 kcal/mol | 47.7 °C
GATCTGACCTCAGATC ((((((....)))))) | -38.9 kcal/mol | 49.3 °C
GATCTGACGCAGATC ((((((...)))))) | -29.5 kcal/mol | 47.3 °C
GATCTGACGTCAGATC ((((((....)))))) | -42.6 kcal/mol | 55.5 °C
GATCTGACTCCAGATC ((((((....)))))) | -33.9 kcal/mol | 46.6 °C
GATCTGACTTCAGATC ((((((....)))))) | -34.2 kcal/mol | 49.2 °C
GATCTGAGACCAGATC ((((((....)))))) | -32.9 kcal/mol | 44.5 °C
GATCTGAGCACAGATC ((((((....)))))) | -29 kcal/mol | 49.5 °C
GATCTGAGCGCAGATC ((((((....)))))) | -24.7 kcal/mol | 48.5 °C
GATCTGAGGACAGATC ((((((....)))))) | -26.1 kcal/mol | 46.3 °C
GATCTGAGTCCAGATC ((((((....)))))) | -30 kcal/mol | 46.7 °C
GATCTGATACAGATC ((((((...)))))) | -39.4 kcal/mol | 48.7 °C
GATCTGATCACAGATC ((((((....)))))) | -36.8 kcal/mol | 50.4 °C
GATCTGCACACAGATC ((((((....)))))) | -43.9 kcal/mol | 51.6 °C
GATCTGCATCAGATC ((((((...)))))) | -30.6 kcal/mol | 47.8 °C
GATCTGCATCCAGATC ((((((....)))))) | -42 kcal/mol | 46.7 °C
GATCTGCCCCAGATC ((((((...)))))) | -33.6 kcal/mol | 49.2 °C
GATCTGCCGAAAGGCATC (((..(((....)))))) | -6.41 kcal/mol | 24.6 °C
GATCTGCCGACAGATC ((((((....)))))) | -29.7 kcal/mol | 50.1 °C
GATCTGCCTTCAGATC ((((((....)))))) | -30.7 kcal/mol | 49 °C
GATCTGCGAAAGCAATC (((.(((....)))))) | -12.2 kcal/mol | 27.8 °C
GATCTGCGGCAGATC ((((((...)))))) | -46.3 kcal/mol | 50.2 °C
GATCTGCGGTCAGATC ((((((....)))))) | -32.9 kcal/mol | 49.7 °C
